What was measured:
Type in all cases: functional
Mus musculus [1] = assay: Effective dose by mouse phenyl-p-benzoquinone writhing (PQW)assay after peroral administration; activity value ranges from (7.5-51.9); conditions: po
In short: (§1)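 Fasted (17-21 h) female white mice, 5-20 per double-blind test, dosed orally with compound suspended in 1% methylcellulose. 0.20 mL aqueous 0.01% phenyl-p-benzoquinone given i.p. 6 min before a 10-min observation for stretching/writhing. ED50 (dose protecting 50% of mice) calculated by the moving-average method.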

Rattus norvegicus [2] = assay: Effective dose determined against rat adjuvant arthritis after peroral administration; conditions: po
In short: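 Male Lewis rats (130-150 g) given 0.1 mL Mycobacterium butyricum adjuvant (5 mg/mL in mineral oil) s.c. into the right hind paw; arthritis developed for 2 weeks. Groups of 10 matched for severity were dosed orally by gavage in PVA-acacia vehicle (10 mL/kg) for 7 days. Uninjected left paw volume was measured the day after the last dose. Percent decrease was calculated vs arthritic and nonarthritic controls. ED50 was read from a visually fitted semilog dose-response line.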

Mus musculus [3] = assay: Effective dose by mouse phenyl-p-benzoquinone writhing (PQW)assay after peroral administration; 30.9-197.0; conditions: po
Mus musculus [4] = assay: Effective dose determined by mouse phenyl-p-benzoquinone writhing (PQW) assay after peroral administration; conditions: po; in short: as §1
Rattus norvegicus [5] = assay: Decrease in paw volume was evaluated at dose 150 mg/kg
In short: (§2)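 Male Lewis rats (130-150 g) got 0.1 mL adjuvant (heat-killed Mycobacterium butyricum, 5 mg/mL in mineral oil) subplantar in the right hind paw and were left 2 weeks. Groups of 10 matched for severity were dosed orally by gavage (PVA-acacia vehicle, 10 mL/kg) for 7 days. Uninjected left hind paw volume was read the next day. % decrease = (arthritic control − treated)/(arthritic − nonarthritic control) × 100; Student's t-test.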

Mus musculus [6] = assay: Effective dose by mouse phenyl-p-benzoquinone writhing (PQW)assay after peroral administration; activity value ranges from (1.2-4.5); conditions: po
Mus musculus [7] = assay: Effective dose by mouse phenyl-p-benzoquinone writhing (PQW)assay after peroral administration; activity value ranges from (10.9-40.0); conditions: po; in short: as §1
Rattus norvegicus [8] = assay: Decrease in paw volume by the effect of compound at a dose of 30 mg/kg; in short: as §2
Mus musculus [9] = assay: Effective dose by mouse phenyl-p-benzoquinone writhing (PQW)assay after peroral administration; 6.8-17.7; conditions: po
Mus musculus [10] = assay: Effective dose by mouse phenyl-p-benzoquinone writhing (PQW)assay after peroral administration; activity value ranges from (9.2 - 43.6); conditions: po; in short: as §1
Mus musculus [11] = assay: Effective dose by mouse phenyl-p-benzoquinone writhing (PQW)assay after peroral administration; activity value ranges from (2.6-10.7); conditions: po; in short: as §1
Mus musculus [12] = assay: Effective dose by mouse phenyl-p-benzoquinone writhing (PQW)assay after peroral administration; activity value ranges from (4.8 - 25.4); conditions: po; in short: as §1
Mus musculus [13] = assay: Effective dose by mouse phenyl-p-benzoquinone writhing (PQW)assay after peroral administration; activity value ranges from (0.9-4.5); conditions: po
Mus musculus [14] = assay: Effective dose by mouse phenyl-p-benzoquinone writhing (PQW)assay after peroral administration; activity value ranges from (8.4-80.4); conditions: po; in short: as §1
Rattus norvegicus [15] = assay: Decrease in paw volume by the effect of compound at a dose of 25 mg/kg; in short: as §2
Rattus norvegicus [16] = assay: Decrease in paw volume was evaluated at dose 50 mg/kg; in short: as §2
Mus musculus [17] = assay: Effective dose by mouse phenyl-p-benzoquinone writhing (PQW)assay after peroral administration; activity value ranges from (4.6 - 21.7); conditions: po; in short: as §1
Mus musculus [18] = assay: Effective dose by mouse phenyl-p-benzoquinone writhing (PQW)assay after peroral administration; activity value ranges from (28.6-55.9); conditions: po; in short: as §1
Mus musculus [19] = assay: Effective dose by mouse phenyl-p-benzoquinone writhing (PQW)assay after peroral administration; 3.1-14.0; conditions: po
Mus musculus [20] = assay: Effective dose by mouse phenyl-p-benzoquinone writhing (PQW)assay after peroral administration; 4.5-25.9; conditions: po
Mus musculus [21] = assay: Effective dose by mouse phenyl-p-benzoquinone writhing (PQW)assay after peroral administration; activity value ranges from (15.9-183); conditions: po; in short: as §1
Mus musculus [22] = assay: Effective dose by mouse phenyl-p-benzoquinone writhing (PQW)assay after peroral administration; activity value ranges from (0.66-2.55); conditions: po
Mus musculus [23] = assay: Effective dose by mouse phenyl-p-benzoquinone writhing (PQW)assay after peroral administration; activity value ranges from (57.4 - 203.2); conditions: po; in short: as §1
Mus musculus [24] = assay: Effective dose by mouse phenyl-p-benzoquinone writhing (PQW)assay after peroral administration; activity value ranges from (18.6-69.6); conditions: po; in short: as §1
Mus musculus [25] = assay: Effective dose by mouse phenyl-p-benzoquinone writhing (PQW)assay after peroral administration; activity value ranges from (8.8-36.8); conditions: po; in short: as §1
Mus musculus [26] = assay: Effective dose by mouse phenyl-p-benzoquinone writhing (PQW)assay after peroral administration; 0.23-0.53; conditions: po
Mus musculus [27] = assay: Effective dose by mouse phenyl-p-benzoquinone writhing (PQW)assay after peroral administration; activity value ranges from (49.8-84.8); conditions: po; in short: as §1
Mus musculus [28] = assay: Effective dose by mouse phenyl-p-benzoquinone writhing (PQW)assay after peroral administration; activity value ranges from (0.37-1.22); conditions: po

SMILES: O=S(=O)(c1nc(-c2cccc(Cl)c2)c(-c2ccccc2)[nH]1)C(F)(F)C(F)F
- ED50 (Mus musculus [1]): 19.8 mg/kg
- ED50 (Rattus norvegicus [2]): 0.04 mg/kg

SMILES: COc1ccc(-c2[nH]c(SC(F)(F)F)nc2-c2ccc(F)cc2)cc1
- ED50 (Mus musculus [3]): 78 mg/kg

SMILES: FC(F)(F)CSc1nc(-c2ccccc2)c(-c2ccccc2)[nH]1
- ED50 (Mus musculus [4]): > 130 mg/kg
- Decrease (Rattus norvegicus [5]): 54%

SMILES: O=S(=O)(c1nc(-c2ccc(Cl)cc2)c(-c2ccc(Cl)cc2)[nH]1)C(F)F
- ED50 (Mus musculus [6]): 2.3 mg/kg

SMILES: O=S(=O)(c1nc(-c2cccc(Cl)c2)c(-c2cccc(Cl)c2)[nH]1)C(F)(F)C(F)F
- ED50 (Mus musculus [7]): 20.9 mg/kg

SMILES: COc1ccc(-c2nc([S+]([O-])C(C)C)[nH]c2-c2ccc(OC)cc2)cc1 (configuration not stated)
- Decrease (Rattus norvegicus [8]): 36%
- ED50 (Mus musculus [4]): > 130 mg/kg

SMILES: CCSc1nc(-c2ccc(OC)cc2)c(-c2ccc(OC)cc2)[nH]1
- ED50 (Mus musculus [9]): 11 mg/kg
- ED50 (Rattus norvegicus [2]): 5 mg/kg

SMILES: O=S(=O)(CC(F)(F)F)c1nc(-c2ccc(F)cc2)c(-c2ccc(F)cc2)[nH]1
- ED50 (Mus musculus [10]): 20 mg/kg

SMILES: [O-][S+](CC(F)(F)F)c1nc(-c2ccc(Cl)cc2)c(-c2ccc(Cl)cc2)[nH]1 (configuration not stated)
- ED50 (Mus musculus [11]): 5.3 mg/kg
- ED50 (Rattus norvegicus [2]): 2.3 mg/kg

SMILES: Cc1ccc(-c2nc(S(=O)(=O)C(F)(F)C(F)F)[nH]c2-c2ccc(C)cc2)cc1
- ED50 (Mus musculus [12]): 11 mg/kg

SMILES: O=S(=O)(c1nc(-c2cccc(F)c2)c(-c2ccccc2)[nH]1)C(F)(F)C(F)F
- ED50 (Mus musculus [13]): 2 mg/kg

SMILES: COc1ccc(-c2[nH]c(S(C)(=O)=O)nc2-c2ccccc2)cc1
- ED50 (Mus musculus [14]): 26 mg/kg
- Decrease (Rattus norvegicus [15]): 33%

SMILES: CSc1nc(-c2cccc(Cl)c2)c(-c2ccccc2)[nH]1
- ED50 (Mus musculus [4]): > 130 mg/kg
- Decrease (Rattus norvegicus [16]): 43%

SMILES: CCS(=O)(=O)c1nc(-c2ccc(OC)cc2)c(-c2ccc(OC)cc2)[nH]1
- ED50 (Mus musculus [17]): 10 mg/kg
- ED50 (Rattus norvegicus [2]): 6 mg/kg

SMILES: O=S(=O)(c1nc(-c2ccc(C(F)(F)F)cc2)c(-c2ccccc2)[nH]1)C(F)(F)C(F)F
- ED50 (Mus musculus [18]): 40 mg/kg

SMILES: O=S(=O)(c1nc(-c2ccccc2)c(-c2ccccc2)[nH]1)C(F)(F)C(F)Br (configuration not stated)
- ED50 (Mus musculus [19]): 6.6 mg/kg

SMILES: COc1ccc(-c2nc(S(=O)(=O)C(F)(F)C(Br)Br)[nH]c2-c2ccc(OC)cc2)cc1
- ED50 (Mus musculus [20]): 10.8 mg/kg
- ED50 (Rattus norvegicus [2]): > 9 mg/kg

SMILES: [O-][S+](CC(F)(F)F)c1nc(-c2ccccc2)c(-c2ccccc2)[nH]1 (configuration not stated)
- ED50 (Mus musculus [21]): 54 mg/kg
- ED50 (Rattus norvegicus [2]): 75 mg/kg

SMILES: [O-][S+](c1nc(-c2ccc(Cl)cc2)c(-c2ccc(Cl)cc2)[nH]1)C(F)F (configuration not stated)
- ED50 (Mus musculus [22]): 1.3 mg/kg

SMILES: CS(=O)(=O)c1nc(-c2ccccc2Cl)c(-c2ccccc2Cl)[nH]1
- ED50 (Rattus norvegicus [2]): > 50 mg/kg
- ED50 (Mus musculus [23]): 108 mg/kg

SMILES: CC[S+]([O-])c1nc(-c2ccc(OC)cc2)c(-c2ccc(OC)cc2)[nH]1 (configuration not stated)
- ED50 (Mus musculus [24]): 36 mg/kg

SMILES: O=S(=O)(c1nc(-c2ccc(F)cc2)c(-c2ccc(C(F)(F)F)cc2)[nH]1)C(F)(F)C(F)F
- ED50 (Mus musculus [25]): 18 mg/kg
- ED50 (Rattus norvegicus [2]): > 1 mg/kg

SMILES: COc1ccc2c(c1)c(CC(=O)O)c(C)n2C(=O)c1ccc(Cl)cc1 [INDOMETHACIN]
- ED50 (Mus musculus [26]): 0.35 mg/kg

SMILES: CCCCC1C(=O)N(c2ccccc2)N(c2ccccc2)C1=O [PHENYLBUTAZONE]
- ED50 (Mus musculus [27]): 65 mg/kg

SMILES: O=S(=O)(c1nc(-c2ccc(F)cc2)c(-c2ccc(F)cc2)[nH]1)C(F)(F)C(F)F [TIFLAMIZOLE]
- ED50 (Mus musculus [28]): 0.67 mg/kg

— ChEMBL document CHEMBL1123026, “Preparation and antiarthritic and analgesic activity of 4,5-diaryl-2-(substituted thio)-1H-imidazoles and their sulfoxides and sulfones” (1985)
